What was measured:
Assay type in all cases: functional
Parameters in all cases: concentration or dose not given beside the values
[1] = organism: Rattus norvegicus; experiment: Activity to induce the elevation of triglycerides in plasma lipids of male Wistar rats
Outline: (§1)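 Wistar rats on normal diet; groups were vehicle control, an internal-standard diphosphonate, and test compounds. Dosed daily for 4 days; diphosphonates were dissolved in water or suspended in 1% (carboxymethyl)cellulose, 4 mL/kg. On day 5, after overnight fast, rats were killed under ether. EDTA plasma was assayed enzymatically for HDL-C after heparin-CaCl2 precipitation of VLDL/LDL, phospholipids, triglycerides and α/β-cholesterol ratio. Results are given as % of control.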

[2] = organism: Rattus norvegicus; experiment: Activity to induce the elevation of alpha/beta cholesterol ratio in plasma lipids of male Wistar rats; outline: as §1
[3] = organism: Rattus norvegicus; experiment: Activity to induce the elevation of HDL(High Density Lipoproteins)-Cholesterol in plasma lipids of male Wistar rats; outline: as §1
[4] = organism: Rattus norvegicus; experiment: Activity to induce the elevation of phospholipids in plasma lipids of male Wistar rats; outline: as §1
[5] = organism: Rattus norvegicus; experiment: Activity to induce the elevation of HDL(High Density Lipoproteins)-Cholesterol of male Wistar rats; outline: as §1
[6] = organism: Rattus norvegicus; experiment: Activity to induce the elevation of alpha/beta cholesterol ratio of male Wistar rats; outline: as §1
[7] = organism: Rattus norvegicus; experiment: Activity to induce the elevation of triglycerides of male Wistar rats; outline: as §1
[8] = organism: Rattus norvegicus; experiment: Activity to induce the elevation of phospholipids of male Wistar rats; outline: as §1

Compound	Control [1] [%]	Control [2] [%]	Control [3] [%]	Control [4] [%]	HDL-cholesterol change relative to control (%) [5] [%]	Percent change in alpha/beta cholesterol ratio versus control [6] [%]	Percent change in plasma triglycerides versus control [7] [%]	Plasma phospholipids, % change versus control [8] [%]
CCOP(=O)(OCC)C(Cl)(CCCc1ccccc1)P(=O)(OCC)OCC	-4	-23	-2	27				
COP(=O)(OC)C(O)(c1ccc(Cl)cc1)P(=O)(OC)OC					44	130	15	19
COP(=O)(OC)OC(C(C)(C)c1ccccc1)P(=O)(OC)OC (configuration not stated)					33	25	36	15
COP(=O)(OC)OC(C(C)(C)Cc1ccc(Cl)cc1)P(=O)(OC)OC (configuration not stated)					-30	-38	-19	-27
COP(=O)(OC)C(Cc1ccccc1)P(=O)(OC)OC					32	22	-3	25
CC(C)OP(=O)(OC(C)C)C(Cc1ccc(Cl)cc1)P(=O)(OC(C)C)OC(C)C					12	-1	19	13
COP(=O)(OC)C(CCCc1ccccc1)P(=O)(OC)OC					52	49	42	33
CCCCCCCCCCCCCCOc1ccc(CC(P(=O)(OCC)OCC)P(=O)(OCC)OCC)cc1	-27	-28	27	-4				
CCCCCCCCCCCCCCCC(O)(P(=O)(OC)OC)P(=O)(OC)OC	14	-38	-3	4				
CCOP(=O)(OCC)C(CCc1ccccc1)P(=O)(OCC)OCC					41	74	11	16
COP(=O)(OC)C(Cl)(CCCOc1ccccc1)P(=O)(OC)OC	-3	-42	57	15				
COP(=O)(OC)OC(CC(C)(C)C)P(=O)(OC)OC (configuration not stated)					47	44	-9	18
COP(=O)(OC)C(O)(c1ccc(F)cc1)P(=O)(OC)OC					23	64	27	3
O=P(O)(O)C(Cc1ccccc1)P(=O)(O)O					-8	-10	-11	3
COP(=O)(O)C(Cc1ccc(Cl)cc1)P(=O)(O)OC (configuration not stated)					27	-20	-30	6
COP(=O)(OC)C(Cl)(Cc1ccc(Cl)cc1)P(=O)(OC)OC	11	81	10	7				
COP(=O)(OC)OC(c1ccc(C(F)(F)F)cc1)P(=O)(OC)OC (configuration not stated)					22	29	4	3
CCOP(=O)(OCC)C(Cc1ccccc1)P(=O)(OCC)OCC					5	28	-47	5
